# Test results published in ChEMBL document CHEMBL1125136, “Quinolone antibacterial agents substituted at the 7-position with spiroamines. Synthesis and structure-activity relationships” (1990).
# Assays:
# Escherichia coli [1] = test: In vivo protective dose for mouse protection assay in Escherichia coli Vogel after peroral administration; assay type: functional; settings: po, read-out: PD50
# Summary of the method: (§1)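 Female Charles River CD-1 mice were given an acute, lethal, systemic infection. A single dose of compound was given at the time of challenge, by the route stated in the line, with 16 animals per dose level. The read-out is the median protective dose (PD50, mg/kg). Per the footnote, values come from 16 animals per test, with a mean variation of ±34%.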
# Escherichia coli [2] = test: In vivo protective dose was determined in mouse protection assay in Escherichia coli Vogel after subcutaneous administration; assay type: functional; settings: sc, read-out: PD50; summary of the method: as §1
# Enterobacter cloacae = test: Evaluated for minimum inhibitory concentration against gram-negative bacteria Enterobacter cloacae HA 2646; assay type: functional
# Escherichia coli [3] = test: Evaluated for minimum concentration needed to produce linear DNA at an intensity relative to oxolinic acid at 10 mg/mL. by gyrase mediated cleavage of DNA in Escherichia coli 560.; assay type: functional; settings: read-out: MIC
# Escherichia coli [4] = test: Evaluated for minimum inhibitory concentration against gram-negative bacteria Escherichia coli Vogel; assay type: functional
# Summary of the method: (§2)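 Broth microdilution MIC by standard technique. Values come from duplicate experiments and are stated as accurate to ±50%.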
# Klebsiella pneumoniae = test: Evaluated for minimum inhibitory concentration against gram-negative bacteria Klebsiella pneumoniae MGH-2; assay type: functional; summary of the method: as §2
# Pseudomonas aeruginosa [5] = test: Evaluated for minimum inhibitory concentration against gram-negative bacteria Pseudomonas aeruginosa UI-18; assay type: functional; summary of the method: as §2
# Pseudomonas = test: Evaluated for minimum inhibitory concentration against gram-negative bacteria Pseudomonas rettgeri H1771; assay type: functional; summary of the method: as §2
# Pseudomonas aeruginosa [6] = test: In vivo protective dose was determined against Pseudomonas aeruginosa UI-18. after peroral administration; assay type: functional; settings: po, read-out: PD50; summary of the method: as §1
# Pseudomonas aeruginosa [7] = test: In vivo protective dose was determined against Pseudomonas aeruginosa UI-18. after subcutaneous administration; assay type: functional; settings: sc, read-out: PD50; summary of the method: as §1
# [8] = Evaluated for minimum inhibitory concentration against […] bacteria […] SV-1; assay type: functional; summary of the method: as §2
# Staphylococcus aureus [9] = test: Evaluated for minimum inhibitory concentration against […] bacteria Staphylococcus aureus H228; assay type: functional; summary of the method: as §2
# Staphylococcus aureus [10] = test: Evaluated for minimum inhibitory concentration against […] bacteria Staphylococcus aureus UC-76; assay type: functional; summary of the method: as §2
# Streptococcus pyogenes [11] = test: In vivo protective dose was determined against Streptococcus pyogenes after peroral administration; settings: po, read-out: PD50
# Streptococcus pyogenes [12] = test: In vivo protective dose was determined against Streptococcus pyogenes after subcutaneous administration; settings: sc, read-out: PD50
# Streptococcus pneumoniae [13] = test: In vivo protective dose was determined against Streptococcus pneumoniae SV-1 after peroral administration; settings: po, read-out: PD50
# Streptococcus pyogenes [14] = test: Evaluated for minimum inhibitory concentration against gram-positive bacteria Streptococcus pyogenes C203
# Enterococcus faecalis = test: Evaluated for minimum inhibitory concentration against gram-positive bacteria Staphylococcus faecalis MGH-2
# Streptococcus pneumoniae [15] = test: In vivo protective dose was determined against Streptococcus pneumoniae SV-1 after subcutaneous administration; settings: sc, read-out: PD50
# Staphylococcus aureus [16] = test: In vivo protective dose was determined against Staphylococcus aureus VC76 after peroral administration; assay type: functional; settings: po, read-out: PD50; summary of the method: as §1
# Staphylococcus aureus [17] = test: In vivo protective dose was determined against Staphylococcus aureus VC76. after subcutaneous administration; assay type: functional; settings: sc, read-out: PD50; summary of the method: as §1
Structure (SMILES),ED50 (Escherichia coli [1]) [mg/kg],ED50 (Escherichia coli [2]) [mg/kg],MIC (Enterobacter cloacae) [mg/L],minimum concentration for gyrase-mediated DNA cleavage (Escherichia coli [3]) [µg/mL],MIC (Escherichia coli [4]) [mg/L],MIC (Klebsiella pneumoniae) [mg/L],MIC (Pseudomonas aeruginosa [5]) [mg/L],MIC (Pseudomonas) [mg/L],MIC [8] [mg/L],MIC (Staphylococcus aureus [9]) [mg/L],MIC (Staphylococcus aureus [10]) [mg/L],MIC (Streptococcus pyogenes [14]) [mg/L],MIC (Enterococcus faecalis) [mg/L],also measured
CCN1CCC2(CCN(c3c(F)cc4c(=O)c(C(=O)O)cn(CC)c4c3F)C2)C1 (stereo unspecified),13,6,0.4,5,0.2,0.2,3.1,1.6,0.8,0.2,0.1,0.4,0.2,ED50 (Pseudomonas aeruginosa [6]): > 100 mg/kg; ED50 (Pseudomonas aeruginosa [7]): 180 mg/kg; ED50 (Streptococcus pyogenes [11]): 70 mg/kg; ED50 (Streptococcus pyogenes [12]): 38 mg/kg; ED50 (Streptococcus pneumoniae [13]): 68 mg/kg; ED50 (Streptococcus pneumoniae [15]): 43 mg/kg
CC1COc2c(N3CCC4(CCN(C)C4)C3)c(F)cc3c(=O)c(C(=O)O)cn1c23 (stereo unspecified),14,4.5,0.2,1,0.025,0.1,0.8,0.4,0.2,0.1,0.006,0.1,0.1,ED50 (Pseudomonas aeruginosa [6]): 200 mg/kg; ED50 (Pseudomonas aeruginosa [7]): 56 mg/kg; ED50 (Staphylococcus aureus [16]): 12.5 mg/kg; ED50 (Staphylococcus aureus [17]): 2.1 mg/kg; ED50 (Streptococcus pyogenes [11]): 31 mg/kg; ED50 (Streptococcus pyogenes [12]): 6 mg/kg; ED50 (Streptococcus pneumoniae [13]): 63 mg/kg; ED50 (Streptococcus pneumoniae [15]): 11.5 mg/kg
CCn1cc(C(=O)O)c(=O)c2cc(F)c(N3CCC4(CCN(C)C4)C3)cc21 (stereo unspecified),–,–,0.2,5,0.2,0.8,3.1,3.1,0.4,0.8,0.1,0.4,0.4,–
O=C(O)c1cn(C2CC2)c2c(F)c(N3CCC4(CCNC4)C3)c(F)cc2c1=O (stereo unspecified),> 100,7,0.2,0.1,0.2,0.4,1.6,0.8,0.1,0.2,0.025,0.025,0.4,–
CCn1cc(C(=O)O)c(=O)c2cc(F)c(N3CCCC4(CCCNC4)C3)nc21 (stereo unspecified),–,–,25,50,12.5,25,50,100,12.5,6.3,3.1,50,12.5,–
CCn1cc(C(=O)O)c(=O)c2c(F)c(F)c(N3CCC4(CCN(C)C4)C3)c(F)c21 (stereo unspecified),22,12.5,0.8,5,0.8,1.6,6.3,6.3,0.8,0.8,0.2,1.6,1.6,–
CCNCC1CCN(c2c(F)cc3c(=O)c(C(=O)O)cn(CC)c3c2F)C1 (stereo unspecified) [MERAFLOXACIN],–,–,0.2,2.5,0.1,0.2,1.6,0.4,0.1,0.1,0.05,0.1,0.1,–
NC1CCN(c2c(F)cc3c(=O)c(C(=O)O)cn(C4CC4)c3c2F)C1 (stereo unspecified),–,–,0.025,0.1,0.013,0.025,0.1,0.05,0.05,0.05,0.025,0.25,0.05,–
CC1COc2c(N3CCC4(CCN(C)C4)C3)c(F)c(N)c3c(=O)c(C(=O)O)cn1c23 (stereo unspecified),–,–,0.4,1,0.4,0.8,12.5,6.3,0.4,0.4,0.1,0.2,0.4,–
CCN1CCC2(CCN(c3c(F)cc4c(=O)c(C(=O)O)cn(C5CC5)c4c3F)C2)C1 (stereo unspecified),–,–,0.2,0.5,0.1,0.2,1.6,0.4,0.2,0.1,0.025,0.2,0.1,–
CCn1cc(C(=O)O)c(=O)c2cc(F)c(N3CCC4(CCNC4)C3)c(F)c21 (stereo unspecified),> 100,15,0.2,2.5,0.1,0.2,0.8,1.6,0.2,0.1,0.05,0.1,0.2,–
CCn1cc(C(=O)O)c(=O)c2cc(F)c(N3CCC4(CCN(C)C4)C3)nc21 (stereo unspecified),11.4,4.4,0.4,10,0.1,0.4,1.6,1.6,0.8,0.1,0.025,0.4,0.2,ED50 (Pseudomonas aeruginosa [6]): 200 mg/kg; ED50 (Pseudomonas aeruginosa [7]): 58 mg/kg; ED50 (Staphylococcus aureus [16]): 8.5 mg/kg; ED50 (Staphylococcus aureus [17]): 3.6 mg/kg; ED50 (Streptococcus pyogenes [11]): 27 mg/kg; ED50 (Streptococcus pyogenes [12]): 13 mg/kg; ED50 (Streptococcus pneumoniae [13]): 30 mg/kg; ED50 (Streptococcus pneumoniae [15]): 16 mg/kg
O=C(O)c1cn(C2CC2)c2c(F)c(N3CCC4(CCCN4)C3)c(F)cc2c1=O (stereo unspecified),4,1,0.025,0.5,0.025,0.1,0.2,0.8,0.4,0.05,0.4,0.4,0.4,–
CCNCC1CCN(c2c(F)cc3c(=O)c(C(=O)O)cn(C4CC4)c3c2F)C1 (stereo unspecified) [PD-117558],–,–,0.1,0.25,0.05,0.1,0.4,0.2,0.025,0.025,0.006,0.025,0.025,–
CC1COc2c(N3CCN(C)CC3)c(F)cc3c(=O)c(C(=O)O)cn1c23 (stereo unspecified) [OFLOXACIN],–,–,0.1,6.2,0.2,0.2,1.6,0.4,0.4,3.1,0.4,3.1,6.3,–
O=C(O)c1cn(C2CC2)c2cc(N3CCNCC3)c(F)cc2c1=O [CIPROFLOXACIN],–,–,–,–,0.025,0.025,0.1,0.025,0.4,1.6,0.1,0.2,0.4,–
CCn1cc(C(=O)O)c(=O)c2cc(F)c(N3CCC4(CCNC4)C3)nc21.Cl (stereo unspecified),> 100,28,0.8,5,0.8,3.1,0.8,12.5,0.8,3.1,0.4,0.2,1.6,–
CCn1cc(C(=O)O)c(=O)c2cc(F)c(N3CCC(N)C3)c(F)c21 (stereo unspecified),–,–,0.1,1,0.05,0.2,0.4,0.2,0.4,0.4,0.05,0.4,0.8,–
CCn1cc(C(=O)O)c(=O)c2cc(F)c(N3CCC4(CCCN4)C3)c(F)c21.Cl (stereo unspecified),–,–,0.2,2.5,0.2,0.4,1.6,0.8,1.6,1.6,0.8,1.6,3.1,–
CCn1cc(C(=O)O)c(=O)c2cc(F)c(N3CCNCC3)cc21 [NORFLOXACIN],–,–,0.1,5.2,0.1,0.2,0.8,0.2,3.1,3.1,0.4,3.1,3.1,–
